In brackets after ≈: the same amount, converted by molar mass. Activity calls are given as the source filed them. No cut-off for these calls is given here.
Columns and labels:
Keap1/Nrf2 = Keap1/Nrf2 (Homo sapiens, UniProt Q14145); assay: Inhibition of Keap1 Kelch domain-Nrf2 ETGE (unknown origin) protein-protein interaction incubated for 30 mins by fluorescence polarization competition assay
Mus musculus [1] = assay: Toxicity in LPS-challenged C57BL/6 mouse model of acute inflammation assessed as changes in body weight at 80 mg/kg, ip for 3 days pre-treated for 3 days followed by LPS challenge 24 hrs after last dose and measured 5 hrs post LPS challenge; type: organism-based; conditions: in vivo
Method in brief: (§1)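 Female C57BL/6 mice (12−16 weeks), n = 10 per group, dosed IP once daily on days −3 to −1, then challenged with 300 μg LPS IP 24 h after the last dose. Body weight and signs of acute toxicity were monitored during the pretreatment period.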

Mus musculus [2] = assay: Toxicity in LPS-challenged C57BL/6 mouse model of acute inflammation at 80 mg/kg, ip for 3 days pre-treated for 3 days followed by LPS challenge 24 hrs after last dose and measured 5 hrs post LPS challenge; type: organism-based; conditions: in vivo; method in brief: as §1
Mus musculus [3] = assay: Toxicity in LPS-challenged C57BL/6 mouse model of acute inflammation at 10 mg/kg, ip for 3 days pre-treated for 3 days followed by LPS challenge 24 hrs after last dose and measured 5 hrs post LPS challenge; type: organism-based; conditions: in vivo; method in brief: as §1
Mus musculus [4] = assay: Toxicity in LPS-challenged C57BL/6 mouse model of acute inflammation assessed as changes in body weight at 10 mg/kg, ip for 3 days pre-treated for 3 days followed by LPS challenge 24 hrs after last dose and measured 5 hrs post LPS challenge; type: organism-based; conditions: in vivo; method in brief: as §1
[5] = Solubility of the compound; type: physicochemical
Method in brief: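 Intrinsic solubility determined by the pH-metric method, a potentiometric acid−base titration, using the pSOL model.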

[6] = Lipophilicity, log D of the compound; type: physicochemical; conditions: octanol/water
Method in brief: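 log D at pH 7.4 measured by Avdeef−Bucher potentiometric titration on a Gemini Profiler instrument.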

Mus musculus [7] = assay: Anti-inflammatory in LPS-challenged C57BL/6 mouse model of acute inflammation assessed as reduction in IFNgamma level at 10 mg/kg, ip for 3 days pre-treated for 3 days followed by LPS challenge 24 hrs after last dose and measured 5 hrs post LPS challenge by ELISA method; type: functional, organism-based
Method in brief: (§2)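 Female C57BL/6 mice (12−16 weeks), randomised, n = 10 per group; single daily IP injection on days −3, −2, −1, then 300 μg LPS IP 24 h after the last dose (day 0). Controls were saline-only and saline plus LPS, with dexamethasone 10 mg/kg/day as positive control. Sera taken 5 h post-LPS; plasma frozen at −20 °C and cytokines read by double-sandwich ELISA; mean ± SEM.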

Mus musculus [8] = assay: Anti-inflammatory in LPS-challenged C57BL/6 mouse model of acute inflammation assessed as reduction in IL6 level at 10 mg/kg, ip for 3 days pre-treated for 3 days followed by LPS challenge 24 hrs after last dose and measured 5 hrs post LPS challenge by ELISA method; type: functional, organism-based; method in brief: as §2
Mus musculus [9] = assay: Anti-inflammatory in LPS-challenged C57BL/6 mouse model of acute inflammation assessed as reduction in IL12 level at 10 mg/kg, ip for 3 days pre-treated for 3 days followed by LPS challenge 24 hrs after last dose and measured 5 hrs post LPS challenge by ELISA method; type: functional, organism-based; method in brief: as §2
Mus musculus [10] = assay: Anti-inflammatory in LPS-challenged C57BL/6 mouse model of acute inflammation assessed as reduction in TNFalpha level at 10 mg/kg, ip for 3 days pre-treated for 3 days followed by LPS challenge 24 hrs after last dose and measured 5 hrs post LPS challenge by ELISA method; type: functional, organism-based; method in brief: as §2
Mus musculus [11] = assay: Anti-inflammatory in LPS-challenged C57BL/6 mouse model of acute inflammation assessed as reduction in IL17 level at 10 mg/kg, ip for 3 days pre-treated for 3 days followed by LPS challenge 24 hrs after last dose and measured 5 hrs post LPS challenge by ELISA method; type: functional, organism-based; method in brief: as §2

Chain of Keap1/Nrf2 (Q16236 whole entry, the tested form may be a part): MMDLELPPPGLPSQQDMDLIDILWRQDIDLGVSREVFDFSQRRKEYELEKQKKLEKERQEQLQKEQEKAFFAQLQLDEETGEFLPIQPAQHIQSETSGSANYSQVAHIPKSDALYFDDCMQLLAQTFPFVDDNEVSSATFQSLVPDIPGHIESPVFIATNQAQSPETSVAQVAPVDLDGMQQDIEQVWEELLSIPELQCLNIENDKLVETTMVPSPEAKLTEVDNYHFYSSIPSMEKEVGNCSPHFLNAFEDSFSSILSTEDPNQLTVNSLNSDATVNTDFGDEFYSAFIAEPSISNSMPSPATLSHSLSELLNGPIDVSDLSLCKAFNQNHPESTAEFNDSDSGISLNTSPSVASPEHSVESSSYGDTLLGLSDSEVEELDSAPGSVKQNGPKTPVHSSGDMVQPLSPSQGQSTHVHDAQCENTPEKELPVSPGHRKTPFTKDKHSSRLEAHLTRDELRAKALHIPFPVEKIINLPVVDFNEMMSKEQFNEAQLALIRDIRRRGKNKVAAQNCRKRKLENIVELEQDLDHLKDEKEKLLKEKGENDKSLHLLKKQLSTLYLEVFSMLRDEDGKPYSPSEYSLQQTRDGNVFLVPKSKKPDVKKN
Chain of Keap1/Nrf2 (Q14145 whole entry, the tested form may be a part): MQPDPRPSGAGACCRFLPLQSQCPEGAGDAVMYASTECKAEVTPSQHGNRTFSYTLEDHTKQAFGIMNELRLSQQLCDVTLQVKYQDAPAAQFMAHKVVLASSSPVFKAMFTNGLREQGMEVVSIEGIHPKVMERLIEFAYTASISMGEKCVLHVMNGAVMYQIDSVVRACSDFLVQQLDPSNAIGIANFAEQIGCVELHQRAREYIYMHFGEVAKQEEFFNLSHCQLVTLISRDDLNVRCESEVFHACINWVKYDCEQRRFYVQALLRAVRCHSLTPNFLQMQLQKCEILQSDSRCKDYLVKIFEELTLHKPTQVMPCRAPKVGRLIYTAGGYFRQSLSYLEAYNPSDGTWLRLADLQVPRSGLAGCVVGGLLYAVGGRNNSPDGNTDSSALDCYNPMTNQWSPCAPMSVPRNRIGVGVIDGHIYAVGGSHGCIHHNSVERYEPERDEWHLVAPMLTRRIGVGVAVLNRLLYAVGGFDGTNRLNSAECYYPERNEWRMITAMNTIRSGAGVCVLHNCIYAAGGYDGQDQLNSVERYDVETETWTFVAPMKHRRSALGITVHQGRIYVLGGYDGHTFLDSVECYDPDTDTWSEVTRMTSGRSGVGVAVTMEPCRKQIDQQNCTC

SMILES | IC50 (Keap1/Nrf2) [nM] | solubility ([5]; read-out: solubility) [µg/mL] | logD [6] | further results
COc1ccc(S(=O)(=O)N(CC(=O)O)c2ccc(N(CC(=O)O)S(=O)(=O)c3ccc(OC)cc3)c(OC)c2)cc1 | 602 |  |  | 
CC(=O)Nc1ccc(S(=O)(=O)N(CC(=O)O)c2ccc(N(CC(=O)O)S(=O)(=O)c3ccc(NC(C)=O)cc3)c3ccccc23)cc1 |  | 5000 (≈ 7480 µM) | 1.02 | Activity (Mus musculus [1]): Non-toxic; Activity (Mus musculus [2]): Non-toxic; Activity (Mus musculus [3]): Non-toxic; Activity (Mus musculus [4]): Non-toxic
CCCCc1ccc(S(=O)(=O)N(CC(=O)O)c2ccc(N(CC(=O)O)S(=O)(=O)c3ccc(CCCC)cc3)c3ccccc23)cc1 | 42.2 |  | 1.89 | solubility [5]: 0.006 µg/mL (≈ 0.009 µM)
COc1ccc(S(=O)(=O)N(CC(=O)O)c2ccc(N(CC(=O)O)S(=O)(=O)c3ccc(OC)cc3)c(C)c2)cc1 | 1670 |  |  | 
C[C@@H]1C[C@H]2[C@@H]3CCC4=CC(=O)C=C[C@]4(C)[C@@]3(F)[C@@H](O)C[C@]2(C)[C@@]1(O)C(=O)CO |  |  |  | inhibition (Mus musculus [7]): Active; inhibition (Mus musculus [8]): Active; inhibition (Mus musculus [9]): Active; inhibition (Mus musculus [10]): Active; inhibition (Mus musculus [11]): Active
N#Cc1ccc(S(=O)(=O)N(CC(=O)O)c2ccc(N(CC(=O)O)S(=O)(=O)c3ccc(C#N)cc3)c3ccccc23)cc1 | 118 | 1100 (≈ 1820 µM) | 0.65 | 
COc1cccc(S(=O)(=O)N(CC(=O)O)c2ccc(N(CC(=O)O)S(=O)(=O)c3cccc(OC)c3)c3ccccc23)c1 | 66.1 | 16 (≈ 26 µM) | 0.89 | 
COc1ccc(S(=O)(=O)N(CC(=O)O)c2cccc3c(N(CC(=O)O)S(=O)(=O)c4ccc(OC)cc4)cccc23)cc1 | 1860 |  |  | 
O=C(O)CN(c1ccc(N(CC(=O)O)S(=O)(=O)c2ccccc2)c2ccccc12)S(=O)(=O)c1ccccc1 | 34.3 | 183 (≈ 330 µM) | 0.45 | 
O=C(O)CN(c1ccc(N(CC(=O)O)S(=O)(=O)c2ccc(F)cc2)c2ccccc12)S(=O)(=O)c1ccc(F)cc1 | 54.3 | 3800 (≈ 6430 µM) | 1.16 | 
O=C(O)CN(c1ccc(N(CC(=O)O)S(=O)(=O)c2ccc(Br)cc2)c2ccccc12)S(=O)(=O)c1ccc(Br)cc1 | 36.5 | 5.7 (≈ 8 µM) | 4.29 | 
Cc1ccc(S(=O)(=O)N(CC(=O)O)c2ccc(N(CC(=O)O)S(=O)(=O)c3ccc(C)cc3)cc2)cc1 | 966 |  |  | 
O=C(O)CN(c1ccc(N(CC(=O)O)S(=O)(=O)c2ccc(C(F)(F)F)cc2)c2ccccc12)S(=O)(=O)c1ccc(C(F)(F)F)cc1 | 122 | 12.3 (≈ 17.8 µM) | 2.81 | 
O=C(O)CN(c1ccc(N(CC(=O)O)S(=O)(=O)c2ccc(OC(F)(F)F)cc2)c2ccccc12)S(=O)(=O)c1ccc(OC(F)(F)F)cc1 | 179 | 12.3 (≈ 17 µM) | 0.93 | 
Cc1cc(C)c(S(=O)(=O)N(CC(=O)O)c2ccc(N(CC(=O)O)S(=O)(=O)c3c(C)cc(C)cc3C)c3ccccc23)c(C)c1 | 979 | 20 (≈ 31.3 µM) | 3.44 | 
COc1ccc(S(=O)(=O)N(CC(=O)O)c2cc(C)c(N(CC(=O)O)S(=O)(=O)c3ccc(OC)cc3)cc2C)cc1 | 10200 |  |  | 
COc1ccc(S(=O)(=O)N(CC(=O)O)c2ccc(N(CC(=O)O)S(=O)(=O)c3ccc(OC)cc3)cc2)cc1 | 1450 |  |  | 
CC(C)(C)c1ccc(S(=O)(=O)N(CC(=O)O)c2ccc(N(CC(=O)O)S(=O)(=O)c3ccc(C(C)(C)C)cc3)c3ccccc23)cc1 | 50.2 | 1.6 (≈ 2.4 µM) | 5.2 | 
O=C(O)CN(c1ccc(N(CC(=O)O)S(=O)(=O)c2cccc3ccccc23)c2ccccc12)S(=O)(=O)c1cccc2ccccc12 | 47.4 | 5 (≈ 7.64 µM) | 3.9 | 
Cc1ccc(S(=O)(=O)N(CC(=O)O)c2ccc(N(CC(=O)O)S(=O)(=O)c3ccc(C)cc3)c3ccccc23)cc1 | 18.1 | 248 (≈ 426 µM) | 0.93 | 
O=C(O)CN(c1ccc(N(CC(=O)O)S(=O)(=O)c2ccc(Cl)cc2)c2ccccc12)S(=O)(=O)c1ccc(Cl)cc1 | 42.3 | 1200 (≈ 1920 µM) | 2.11 | 
COc1ccc(S(=O)(=O)N(CC(=O)O)c2ccc(N(CC(=O)O)S(=O)(=O)c3ccc(OC)cc3)c3ccccc23)cc1 |  | 388 (≈ 631 µM) |  | 

Source: ChEMBL document CHEMBL3600323, “Structure-Activity and Structure-Property Relationship and Exploratory in Vivo Evaluation of the Nanomolar Keap1-Nrf2 Protein-Protein Interaction Inhibitor” (J Med Chem, 2015)
